Source: ChEMBL document CHEMBL4350958, “Rational Design of Short Peptide Variants by Using Kunitzin-RE, an Amphibian-Derived Bioactivity Peptide, for Acquired Potent Broad-Spectrum Antimicrobial and Improved Therapeutic Potential of Commensalism Coinfection of Pathogens” (J Med Chem, 2019)
Values after ≈ are worked out from the molar mass of the structure shown.

Assays:
Escherichia coli [1] = assay: Antibacterial activity against Escherichia coli ATCC 25922 measured after 24 hrs; type: functional
In short: (§1)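 Broth microdilution adapted from NCCLS. Mid-log bacteria were diluted in MHB to a final (0.5–1) × 10^5 CFU mL−1. Peptides were serially diluted in 0.2% BSA and mixed with an equal volume of cells. After 24 h at 37 °C, MIC was read at A492 as the lowest concentration inhibiting 95% of growth. At least three independent experiments, each with three technical replicates.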

[2] = Antibacterial activity against Salmonella pullorum ATCC 7913 measured after 24 hrs; type: functional, Salmonella enterica subsp. enterica serovar Pullorum; conditions: Salmonella enterica, ATCC 7913, 24 h; in short: as §1
Pseudomonas aeruginosa [3] = assay: Antibacterial activity against Pseudomonas aeruginosa ATCC 27853 measured after 24 hrs; type: functional; in short: as §1
Escherichia coli [4] = assay: Antibacterial activity against Escherichia coli K88 measured after 24 hrs; type: functional; in short: as §1
[5] = system: Staphylococcus epidermidis; assay: Antibacterial activity against Staphylococcus epidermidis ATCC 12228 measured after 24 hrs; type: functional; in short: as §1
Escherichia coli [6] = assay: Bactericidal activity against Escherichia coli UB1005 incubated for 24 hrs followed by replating on agar plate and measured after overnight incubation; type: functional; conditions: for MBC: UB1005, 24 h, read-out: MBC>99.9
In short: (§2)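 Mid-log bacteria diluted in MHB to (0.5–1) × 10^5 CFU/mL and mixed 1:1 with peptide serially diluted in 0.2% BSA. After 24 h at 37 °C, 50 μL of each mixture was plated on agar and incubated overnight. MBC taken as the lowest concentration killing >99.9% of cells. At least three independent experiments, each with three technical replicates.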

Salmonella typhimurium = assay: Bactericidal activity against Salmonella typhimurium ATCC 14028 incubated for 24 hrs followed by replating on agar plate and measured after overnight incubation; type: functional, Salmonella enterica subsp. enterica serovar Typhimurium; conditions: for MBC: Salmonella enterica, ATCC 14028, 24 h, read-out: MBC>99.9; for MBC>99.9: Salmonella enterica subsp. enterica serovar Typhimurium; in short: as §2
Pseudomonas aeruginosa [7] = assay: Bactericidal activity against Pseudomonas aeruginosa ATCC 27853 incubated for 24 hrs followed by replating on agar plate and measured after overnight incubation; type: functional; conditions: for MBC: ATCC 27853, 24 h, read-out: MBC>99.9; in short: as §2
Escherichia coli [8] = assay: Bactericidal activity against Escherichia coli K88 incubated for 24 hrs followed by replating on agar plate and measured after overnight incubation; type: functional; conditions: for MBC: K88, 24 h, read-out: MBC>99.9; in short: as §2
Staphylococcus aureus [9] = assay: Bactericidal activity against methicillin-resistant Staphylococcus aureus ATCC 43300 incubated for 24 hrs followed by replating on agar plate and measured after overnight incubation; type: functional; conditions: for MBC: ATCC 43300, 24 h, read-out: MBC>99.9
In short: (§3)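 After the 24 h, 37 °C MHB microdilution MIC assay, 50 μL from each well was plated on agar and incubated overnight. MBC taken as lowest peptide concentration killing >99.9% of cells. At least three independent experiments, each with three technical replicates.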

Staphylococcus aureus [10] = assay: Bactericidal activity against Staphylococcus aureus ATCC 29213 incubated for 24 hrs followed by replating on agar plate and measured after overnight incubation; type: functional; conditions: for MBC: ATCC 29213, 24 h, read-out: MBC>99.9; in short: as §3
Escherichia coli [11] = assay: Antibacterial activity against Escherichia coli ATCC 25922 measured after 18 to 24 hrs in presence of CaCl2; type: functional
Escherichia coli [12] = assay: Antibacterial activity against Escherichia coli ATCC 25922 measured after 18 to 24 hrs in presence of MgCl2; type: functional
Escherichia coli [13] = assay: Antibacterial activity against Escherichia coli ATCC 25922 measured after 18 to 24 hrs in presence of ZnCl2; type: functional
Staphylococcus aureus [14] = assay: Antibacterial activity against Staphylococcus aureus ATCC 29213 measured after 18 to 24 hrs in presence of KCl; type: functional
Staphylococcus aureus [15] = assay: Antibacterial activity against Staphylococcus aureus ATCC 29213 measured after 18 to 24 hrs in presence of MgCl2; type: functional
Staphylococcus aureus [16] = assay: Antibacterial activity against Staphylococcus aureus ATCC 29213 measured after 18 to 24 hrs in presence of NH4Cl; type: functional
In short: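 MIC broth microdilution (MHB, 0.2% BSA peptide diluent, A492, 95% inhibition) run in the presence of physiological salts at final concentrations of 6 μM NH4Cl or 8 μM ZnCl2. Three independent assays, each with three technical replicates.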

Candida albicans [17] = assay: Antifungal activity against Candida albicans cgmcc2.2086 measured after 48 hrs in presence of KCl by broth microdilution method; type: functional
Candida albicans [18] = assay: Antifungal activity against Candida albicans cgmcc2.2086 measured after 48 hrs in presence of MgCl by broth microdilution method; type: functional
[19] = Therapeutic index, ratio of MHC10 for hemolytic activity in human RBC to MIC95 against Escherichia coli ATCC 25922; type: toxicity; conditions: human red blood cells (erythrocytes), pooled result: one value given for 9 cell lines, strains, targets or settings, read-out: TI
In short: (§4)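 Therapeutic index = MHC divided by MIC. MHC is the lowest concentration giving >10% lysis of human RBC (1 h, 37 °C, 1-128 µM, A576). MIC is 95% growth inhibition by broth microdilution: bacteria in MHB 24 h at 37 °C; Candida in MOPS-buffered RPMI 1640 at (0.5–1) × 10^3 CFU mL−1, 48 h at 28 °C.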

[20] = Therapeutic index, ratio of MHC10 for hemolytic activity in human RBC to MIC95 against methicillin-resistant Staphylococcus aureus ATCC 43300; type: toxicity; conditions: human red blood cells (erythrocytes), read-out: TI; in short: as §4
[21] = Therapeutic index, ratio of MHC10 for hemolytic activity in human RBC to MIC95 against Staphylococcus aureus ATCC 25923; type: toxicity; conditions: human red blood cells (erythrocytes), read-out: TI; in short: as §4
[22] = Therapeutic index, ratio of MHC10 for hemolytic activity in human RBC to MIC95 against Candida albicans cgmcc2.2086; type: toxicity; conditions: human red blood cells (erythrocytes), read-out: TI; in short: as §4
[23] = Therapeutic index, ratio of MHC10 for hemolytic activity in human RBC to MIC95 against Candida parapsilosis cgmcc2.3989; type: toxicity; conditions: human red blood cells (erythrocytes), read-out: TI; in short: as §4
[24] = Therapeutic index, ratio of MHC10 for hemolytic activity in human RBC to MIC95 against Candida tropicalis cgmcc2.1975; type: toxicity; conditions: human red blood cells (erythrocytes), read-out: TI; in short: as §4
[25] = Cytotoxicity against mouse RAW264.7 cells assessed as cell viability at 2 to 64 uM measured after 18 to 24 hrs by MTT assay relative to control; type: cell-based; conditions: RAW264.7 cells, read-out: Activity
In short: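 MTT assay: RAW264.7 cells seeded at 1.0–2.0×10^4 per well and exposed to peptide (2–64 µM) for 18–24 h at 37 °C in 5% CO2. MTT (0.5 mg/mL) added for 4 h, formazan dissolved in DMSO, read at 570 nm. At least three independent experiments with triplicate wells.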

[26] = Conformational stability in pH 7.4 sodium phosphate buffer assessed as absorption spectra at minimum dichroic band at 35 uM by CD spectra analysis; type: physicochemical; conditions: pH 7.4, 35 µM
In short: (§5)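 CD spectra from 190 to 250 nm of peptide at 35 μM in 10 mM PBS, 30 mM SDS micelles or 50% TFE, recorded in a 1.0-mm quartz cell. Ellipticity was converted to mean residue ellipticity. Three independent scans, each averaged over more than 3 runs.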

[27] = Conformational stability in 50% trifluoro-ethyl alcohol assessed as alpha-helical structural propensity by measuring absorption spectra at minimum dichroic band at 35 uM by CD spectra analysis; type: physicochemical; in short: as §5

| Compound | MIC95 (Escherichia coli [1]; ATCC 25922, 24 h) [µM] | MIC95 [2] [µM] | MIC95 (Pseudomonas aeruginosa [3]; ATCC 27853, 24 h) [µM] | MIC95 (Escherichia coli [4]; K88, 24 h) [µM] | MIC95 ([5]; ATCC 12228, 24 h) [µM] | MBC (Escherichia coli [6]) [µM] | MBC (Salmonella typhimurium) [µM] | MBC (Pseudomonas aeruginosa [7]) [µM] | MBC (Escherichia coli [8]) [µM] | MBC (Staphylococcus aureus [9]) [µM] | MBC (Staphylococcus aureus [10]) [µM] | MIC95 (Escherichia coli [11]) [µM] | MIC95 (Escherichia coli [12]) [µM] | MIC95 (Escherichia coli [13]) [µM] | MIC95 (Staphylococcus aureus [14]) [µM] | MIC95 (Staphylococcus aureus [15]) [µM] | MIC95 (Staphylococcus aureus [16]) [µM] | MIC95 (Candida albicans [17]; cgmcc2.2086, 48 h) [µM] | MIC95 (Candida albicans [18]; cgmcc2.2086, 48 h) [µM] | selectivity ratio [19] | other results |
| --- | --- | --- | --- | --- | --- | --- | --- | --- | --- | --- | --- | --- | --- | --- | --- | --- | --- | --- | --- | --- | --- |
| CC[C@H](C)[C@H](NC(=O)CN)C(=O)NCC(=O)N[C@@H](C)C(=O)N[C@H](C(=O)N[C@@H](CC(C)C)C(=O)N[C@@H](CCCCN)C(=O)N[C@H](C(=O)N[C@@H](CC(C)C)C(=O)N[C@H](C(=O)N[C@H](C(=O)NCC(=O)N[C@@H](CC(C)C)C(=O)N1CCC[C@H]1C(=O)N[C@@H](C)C(=O)N[C@@H](CC(C)C)C(=O)N[C@H](C(=O)N[C@@H](CO)C(=O)N[C@@H](Cc1c[nH]c2ccccc12)C(=O)N[C@H](C(=O)N[C@@H](CCCCN)C(=O)N[C@@H](CCCNC(=N)N)C(=O)N[C@@H](CCCCN)C(=O)N[C@@H](CCCNC(=N)N)C(=O)N[C@@H](CCC(N)=O)C(=O)N[C@@H](CCC(N)=O)C(N)=O)[C@@H](C)CC)[C@@H](C)CC)[C@@H](C)O)[C@@H](C)O)C(C)C)C(C)C [MELITTIN] | 2 (≈ 5.69 µg/mL) | 2 (≈ 5.69 µg/mL) | 2 (≈ 5.69 µg/mL) | 1 (≈ 2.85 µg/mL) | 2 (≈ 5.69 µg/mL) | 2 (≈ 5.69 µg/mL) | 2 (≈ 5.69 µg/mL) | 4 (≈ 11.4 µg/mL) | 2 (≈ 5.69 µg/mL) | 4 (≈ 11.4 µg/mL) | 8 (≈ 22.8 µg/mL) | 8 | 4 | 2 | 4 | 4 | 4 | 4 | 4 | 0.54 | selectivity ratio [20]: 0.35; selectivity ratio [21]: 0.35; selectivity ratio [22]: 0.32; selectivity ratio [23]: 0.32; selectivity ratio [24]: 0.32 |
| H-AARIILRYRFR-NH2 | 8 | 4 | 16 | 4 | 2 | 8 | 16 | 64 | 8 | 8 | 8 | > 128 | 64 | 8 | 8 | 8 | 4 | 64 | 64 | 47 | viability at up to 64 µM [25]: 90 to 100%; selectivity ratio [20]: 64; selectivity ratio [21]: 64; selectivity ratio [22]: 8; selectivity ratio [23]: 8; selectivity ratio [24]: 8; Wavelength of minimum CD band [26]: 200 nm; Activity [27]: 208 to 222 nm |
| GENTAMICIN | – | – | – | – | – | – | – | – | – | – | – | 1 | 1 | 1 | 1 | 1 | 1 | – | – | – | MIC95 (Escherichia coli [1]): 1 µM; MIC95 (Pseudomonas aeruginosa [3]): 1 µM; MIC95 (Escherichia coli [4]): 1 µM; MIC95 [5]: 1 µM; MBC>99.9 (Escherichia coli [6]): 1 µM; MBC>99.9 (Salmonella typhimurium): 4 µM; MBC>99.9 (Pseudomonas aeruginosa [7]): 1 µM; MBC>99.9 (Escherichia coli [8]): 1 µM; MBC>99.9 (Staphylococcus aureus [9]): 16 µM; MBC>99.9 (Staphylococcus aureus [10]): 1 µM; MIC95 (Candida albicans [17]): > 128 µM; MIC95 (Candida albicans [18]): > 128 µM |
| POLYMYXIN B | – | – | – | – | – | – | – | – | – | – | – | 16 | 1 | 2 | 32 | 32 | 32 | – | – | – | MIC95 (Escherichia coli [1]): 2 µM; MIC95 (Pseudomonas aeruginosa [3]): 2 µM; MIC95 (Escherichia coli [4]): 0.5 µM; MIC95 [5]: 32 µM; MBC>99.9 (Escherichia coli [6]): 2 µM; MBC>99.9 (Salmonella typhimurium): 2 µM; MBC>99.9 (Pseudomonas aeruginosa [7]): 4 µM; MBC>99.9 (Escherichia coli [8]): 1 µM; MBC>99.9 (Staphylococcus aureus [9]): 128 µM; MBC>99.9 (Staphylococcus aureus [10]): 64 µM; MIC95 (Candida albicans [17]): 32 µM; MIC95 (Candida albicans [18]): 32 µM |
